“Also recorded” adds a separate entry of the source.

In data set [1] the target is T1, PTP1B in tumor lysates from NDL2 mice (Mus musculus, UniProt P35821).
T1 sequence (P35821 1-432): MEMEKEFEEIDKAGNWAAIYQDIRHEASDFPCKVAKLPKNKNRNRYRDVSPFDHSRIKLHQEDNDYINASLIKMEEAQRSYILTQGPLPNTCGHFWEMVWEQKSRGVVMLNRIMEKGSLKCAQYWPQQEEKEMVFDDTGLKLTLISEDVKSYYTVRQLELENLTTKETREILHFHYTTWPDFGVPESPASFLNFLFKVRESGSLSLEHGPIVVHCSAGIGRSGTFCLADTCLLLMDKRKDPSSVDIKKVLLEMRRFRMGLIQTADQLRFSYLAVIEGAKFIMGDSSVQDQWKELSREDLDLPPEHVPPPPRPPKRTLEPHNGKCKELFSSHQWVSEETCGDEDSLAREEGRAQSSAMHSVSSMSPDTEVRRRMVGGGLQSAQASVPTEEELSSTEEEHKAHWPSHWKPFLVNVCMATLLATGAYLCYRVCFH
Put plainly: Binding assay with bead-immobilized compound in tumor lysates. To be noted: confirmed by immunoblotting. An outline of the steps: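 Test compound was coupled through its primary amine to NHS-activated magnetic beads (1 mM, 100 mM triethylamine, 8 h, 4°C), and free NHS groups were blocked with 0.8 M aminoethanol. Beads were incubated with 0–1 mg NDL2 tumour lysate protein and washed. Bound protein was eluted by heat in SDS sample buffer, run on 10% SDS-PAGE and identified by immunoblotting. Beads carrying a related amine compound served as negative control.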

The test system of data set [2] is BT474 xenografts re-expressing wild type or L192A/S372P PTP1B. The experiment in a line: BT474 xenografts with PTP1B suppressed and re-expressed. In kind it is in vivo, mouse. To be noted: 5 mg/kg, two independent experiments. Summed up: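 BT474 cells with PTP1B suppressed by RNAi and re-expressing wild type or mutant PTP1B were used. Luciferase-expressing cells (5×10^6) were injected orthotopically into mammary fat pads of SCID-beige mice in 1:1 DMEM/growth factor-reduced Matrigel. Mice were randomised to saline or test compound 5 mg/kg i.p. every third day. Tumours were followed by luciferin imaging and by palpation (volume = width2 × length/2) three times weekly.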

In another data set the target is T2, PTP1B (1-367) (Homo sapiens, UniProt P18031).
T2 sequence (P18031 1-367): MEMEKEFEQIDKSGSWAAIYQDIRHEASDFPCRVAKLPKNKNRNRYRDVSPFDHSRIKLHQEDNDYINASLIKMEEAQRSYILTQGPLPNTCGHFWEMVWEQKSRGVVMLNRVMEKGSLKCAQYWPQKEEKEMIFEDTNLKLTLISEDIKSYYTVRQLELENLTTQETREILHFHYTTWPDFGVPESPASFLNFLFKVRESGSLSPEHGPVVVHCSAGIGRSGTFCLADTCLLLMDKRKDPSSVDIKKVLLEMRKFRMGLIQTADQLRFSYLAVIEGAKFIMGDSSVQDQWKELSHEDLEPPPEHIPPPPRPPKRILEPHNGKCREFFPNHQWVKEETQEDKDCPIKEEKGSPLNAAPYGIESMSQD
Put plainly: PTP assay, truncation mutant. It counts as biochemical. The conditions noted are these: similar to PTP1B1-321. An outline of the steps: (§1)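 Continuous fluorescence PTP assay with 10 nM purified PTP1B and 10 μM DiFMUP substrate. Emission at 450 nm was monitored for 20 minutes.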

The target of another data set is T3, PTP1B (1-346) (Homo sapiens, UniProt P18031).
T3 sequence (P18031 1-346): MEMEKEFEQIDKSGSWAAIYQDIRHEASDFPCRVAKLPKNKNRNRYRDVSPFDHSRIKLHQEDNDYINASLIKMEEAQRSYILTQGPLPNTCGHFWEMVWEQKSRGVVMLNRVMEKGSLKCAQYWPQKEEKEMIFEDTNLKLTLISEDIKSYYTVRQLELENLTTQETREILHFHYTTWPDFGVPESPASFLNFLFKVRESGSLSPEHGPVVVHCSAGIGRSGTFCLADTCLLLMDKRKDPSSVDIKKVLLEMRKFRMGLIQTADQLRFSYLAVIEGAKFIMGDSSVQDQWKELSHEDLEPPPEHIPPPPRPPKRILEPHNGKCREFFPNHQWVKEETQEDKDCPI
The experiment in a line: PTP assay, truncation mutant. It counts as biochemical. To be noted: similar to PTP1B1-321. Summed up: as §1

The conditions of data set [3]: patients; cited from earlier work.
Another data set concerns the target T4, PTP1B1-321 (Homo sapiens, UniProt P18031).
T4 sequence (P18031 1-321): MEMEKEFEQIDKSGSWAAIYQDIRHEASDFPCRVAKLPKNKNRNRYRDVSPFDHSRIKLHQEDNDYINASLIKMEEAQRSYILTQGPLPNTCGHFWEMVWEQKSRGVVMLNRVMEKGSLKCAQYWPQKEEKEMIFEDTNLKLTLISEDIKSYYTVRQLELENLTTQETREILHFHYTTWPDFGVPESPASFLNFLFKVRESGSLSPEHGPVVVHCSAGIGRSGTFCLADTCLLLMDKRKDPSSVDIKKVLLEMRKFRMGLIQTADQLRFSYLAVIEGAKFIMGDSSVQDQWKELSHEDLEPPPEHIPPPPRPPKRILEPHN
The experiment in a line: PTP assay with DiFMUP substrate. In kind it is biochemical.

For data set [4], the target named is T5, PTP1B1-405 (Homo sapiens, UniProt P18031).
T5 sequence (P18031 1-405): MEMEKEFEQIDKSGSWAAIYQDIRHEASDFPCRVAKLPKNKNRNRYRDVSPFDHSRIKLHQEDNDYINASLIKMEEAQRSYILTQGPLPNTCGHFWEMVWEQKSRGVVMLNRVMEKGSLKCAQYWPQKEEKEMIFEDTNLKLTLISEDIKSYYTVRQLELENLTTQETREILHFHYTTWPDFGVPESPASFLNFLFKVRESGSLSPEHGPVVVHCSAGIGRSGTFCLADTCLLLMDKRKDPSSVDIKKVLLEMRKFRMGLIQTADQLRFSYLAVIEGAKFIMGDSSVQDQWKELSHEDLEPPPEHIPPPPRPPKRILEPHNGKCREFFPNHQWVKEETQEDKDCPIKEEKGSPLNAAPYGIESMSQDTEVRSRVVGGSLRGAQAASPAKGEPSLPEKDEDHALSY
The experiment in a line: Direct binding assay with [3H]-MSI-1436.

The subject of data set [5] is tyrosine phosphorylation-dependent signaling in tumors. Put plainly: Immunoblotting of tumor lysates from NDL2 mice. In kind it is in vivo. To be noted: tumor samples from treated NDL2 animals. Summed up:
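Tumours from treated NDL2 mice were dissected free of connective tissue, ground under liquid nitrogen and lysed 30 min on ice. Lysis buffer: HEPES pH 7.4, glycerol, Triton X-100, NaCl, EGTA, 1 mM orthovanadate, 20 mM NaF, protease inhibitors. Lysates were cleared at 12,000 x g, 15 min, 4 °C. Lysate (20 μg) was blotted with anti-phosphotyrosine (4G10), anti-p62DOK and anti-phospho-Erk, then stripped and reprobed with total-protein antibodies.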

Data set [6] addresses T5, PTP1B1-405. Put plainly: Limited proteolysis with trypsin. To be noted: saturating concentrations of MSI-1436 (5 μM).

Turning to `CC(C)[C@@H](CC[C@@H](C)[C@H]1CC[C@H]2[C@@H]3[C@H](O)C[C@H]4C[C@@H](NCCCNCCCCNCCCN)CC[C@]4(C)[C@H]3CC[C@]12C)OS(=O)(=O)O` [MSI-1436, Trodusquemine], the “retention of 50 kDa band (PTP1B) by compound beads” value in [1] is listed as “PTP1B was cleared from the lysate; also recorded: retained”. The “sensitivity of xenografts re-expressing wild type PTP1B versus mutant protein” value in [2] was “more sensitive”. Moreover, at PTP1B (1-367), the “inhibitory potency compared to PTP1B1-405 and PTP1B1-394” value is “lower”. On PTP1B (1-346), the “inhibitory potency compared to PTP1B1-405 and PTP1B1-394” value is “lower”. Further, the tolerability entry in [3] was “well tolerated”. Also, the mode of inhibition result on PTP1B1-321 was “reversible non-competitive inhibitor”. This molecule registered a Hill coefficient at PTP1B1-405 [4] (Hill plot) of 1.3. In addition, the stoichiometry at PTP1B1-405 [4] (scintillation counting) amounted to 2 mol/mol. Besides, in [5], the “phosphorylation of p44/42 MAP kinase” value was “decrease” and the “tyrosine phosphorylation of p62DOK” value was “significant increase”. Moreover, at PTP1B1-405 [6], the sensitivity to trypsin entry was “more trypsin-resistant state”.

Usually Hill coefficient stands for a measure of the steepness of the concentration-response curve.

The values above are taken from publication PMC4062594 (Nature chemical biology, 2014).
